Rad51 HR inh – Rad51 (human) homologous recombination inhibition. Q06609. hRad51 DNA strand exchange, fluorescence dequenching. inhibition, % at 10 µM. actives 0.085% (n = 200,000). AID 1385;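 active = inhibition above 40% at the single screening dose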;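 also: 0% = DMSO control wells and 100% = blanks with heterologous ssDNA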
Target sequence (Q06609 whole entry, looked up): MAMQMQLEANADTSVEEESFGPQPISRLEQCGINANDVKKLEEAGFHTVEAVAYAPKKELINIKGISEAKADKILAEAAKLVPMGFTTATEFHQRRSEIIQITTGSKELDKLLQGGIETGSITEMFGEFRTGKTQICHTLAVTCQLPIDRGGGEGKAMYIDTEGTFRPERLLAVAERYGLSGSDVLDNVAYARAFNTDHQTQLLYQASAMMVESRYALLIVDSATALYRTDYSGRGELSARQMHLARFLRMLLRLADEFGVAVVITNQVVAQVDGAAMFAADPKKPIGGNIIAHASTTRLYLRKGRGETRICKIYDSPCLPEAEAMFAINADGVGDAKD
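material = hRad51 filaments on single-stranded DNA | timing = filaments 15 min 37 °C, then compound 30 min | signal = FRET fluorescence dequenching, excitation 485 nm, emission 520 nm | benchmarks = control wells and blank wells on each plate | evaluation = percent inhibition relative to plate controls and blanks | compound = 10 µM final, single point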
NF-kB neuron act – raises NF-kB expression in human neuronal cells. NF-kB reporter expression; active compounds read high. fold change at 12.5 µM. actives 1.6% (n = 190,000). AID 1239; in the data active = fold change above about 3.3
FLuc inhib CS – inhibits firefly luciferase, flagging false hits in luciferase inhibition screens; actives 1.5% (n = 200,000); ATPLite firefly luciferase biochemical luminescence, 10 min; inhibition, % at 10 µM; P08659;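 active = inhibition above about 50% when tested at 10 µM, limit read from the data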
APP 5'UTR act – APP 5'UTR luciferase reporter activation | activation, % at 2 µM | SH-SY5Y APP 5'UTR luciferase reporter, luminescence; zero percent = DMSO vehicle wells | actives 1% (n = 190,000);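 active = activation above a set limit, based on mean plus 3 SD of controls, cut at about 140% in these data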
FLuc stim CS – firefly luciferase counter-screen for stimulation assays; AID 1027; ATPlite luciferase biochemical, luminescence, 10 min; 0 = ATP-free wells, 1 = DMSO control; activation factor at 10 µM; 200,000 tested, under 10 active;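 active = luciferase activation factor, scaled between plate controls, of at least 2 with compound at 10 µM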
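Material: Luciferase/luciferin reagent mix; Doses: test compounds dosed from 2 mM stocks in 100% DMSO; Schedule: 10 min incubation after luciferase reagent addition, room temperature; Measured by: luminescence from luciferase reaction; Read-out: luminescence gain marking luciferase activators.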
STAT1 activator – STAT1 signaling activation; NIH 3T3 STAT1-luciferase reporter, IFN-gamma, luminescence; 100% = IFN-gamma alone, no compound; activation (% of control), % at 5.5 µM; actives 2.6% (n = 200,000); AID 932;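 active = activation above the screen-wide mean activation plus 3 SD, cut at about 130% in these data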;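 also: raw ratio to IFN-gamma control signal so 100% means no change and 0% no light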
The depositor's hits bear a star. An excerpt weighted towards active compounds, which were near 3.9% of everything screened.

For C(=N\Nc1nncc2ccccc12)/c1ccccc1 the results were Rad51 HR inh 0.
For COc1cccc(/C=N/N2CCN(c3ccccc3OC)CC2)c1 the results were Rad51 HR inh 3, NF-kB neuron act 1.9, FLuc inhib CS 12, APP 5'UTR act 32, FLuc stim CS 0.9 and STAT1 activator 135*.
Screening CC(C)OC(=O)C1CC(C)(O)C(=O)C(C(=O)OC(C)C)C1c1ccc([N+](=O)[O-])cc1 (stereo not drawn) returned Rad51 HR inh 2, NF-kB neuron act 0.97, FLuc inhib CS 2, APP 5'UTR act 10, FLuc stim CS 1 and STAT1 activator 92.
Screening CC(=O)N1CC2([N+](=O)[O-])CN(C(C)=O)CC([N+](=O)[O-])(C1)C2(C)C returned Rad51 HR inh -4, NF-kB neuron act 0.82, FLuc inhib CS -2, APP 5'UTR act 19, FLuc stim CS 1 and STAT1 activator 104.
`Cc1ccsc1C1NC(=O)c2c(sc3c2CCCC3)N1` (stereo not drawn) gave Rad51 HR inh 6, NF-kB neuron act 1.8, FLuc inhib CS 2, APP 5'UTR act 83, FLuc stim CS 1 and STAT1 activator 133*.
Screening COc1ccc(/C(N)=N/OC(=O)c2ccco2)cc1 returned Rad51 HR inh -5, NF-kB neuron act 0.96, FLuc inhib CS 68*, APP 5'UTR act 182*, FLuc stim CS 0.3 and STAT1 activator 50.
`O=C(O)c1cc(N/N=C/c2cccs2)ccc1Cl` gave Rad51 HR inh 11, NF-kB neuron act 1.9, FLuc inhib CS 2, APP 5'UTR act 152*, FLuc stim CS 1 and STAT1 activator 108.
For COc1ccc(CSc2nc3ccccc3[nH]2)cc1 the results were Rad51 HR inh -4, NF-kB neuron act 5.7*, FLuc inhib CS 82*, APP 5'UTR act 150*, FLuc stim CS 0.2 and STAT1 activator 108.
For COc1cccc(NC(=O)C(NC2CCCC2)c2ccccc2)c1 (stereo not drawn) the results were Rad51 HR inh 7, NF-kB neuron act 1.1, FLuc inhib CS -7, APP 5'UTR act 1, FLuc stim CS 1.1 and STAT1 activator 98.
For COc1ccc(CN(C)C(=O)c2cnc(OC)cc2C(F)(F)F)c(OC)c1 the results were Rad51 HR inh -15.
For CCOC(=O)CNC(=O)CSc1nnc(NC(=O)c2ccc(C)cc2)s1 the results were Rad51 HR inh 2, NF-kB neuron act 2.8, FLuc inhib CS 94*, APP 5'UTR act 37, FLuc stim CS 0.1 and STAT1 activator 44.
Screening COc1ccc(/C(C)=N/Nc2cccc(C(=O)O)c2)cc1OC returned Rad51 HR inh 9, NF-kB neuron act 1.1, FLuc inhib CS 1, APP 5'UTR act 217*, FLuc stim CS 1 and STAT1 activator 107.
For COc1ccc(-c2csc(NC(C)=O)n2)cc1OC the results were Rad51 HR inh 0, NF-kB neuron act 1, FLuc inhib CS 11, APP 5'UTR act 8, FLuc stim CS 0.9 and STAT1 activator 102.
For CCn1c(SCC(=O)NCc2ccco2)nc2ccccc2c1=O the results were Rad51 HR inh -5, NF-kB neuron act 1.1, FLuc inhib CS 1, APP 5'UTR act -11, FLuc stim CS 1 and STAT1 activator 95.
`O=C(/C=C/NCC(=O)c1ccccc1)c1ccc(Br)cc1` gave Rad51 HR inh -18, NF-kB neuron act 0.82, FLuc inhib CS -3, APP 5'UTR act -10, FLuc stim CS 1 and STAT1 activator 101.
CCOC(=O)C(=CNc1cc(C(F)(F)F)ccc1N1CCOCC1)C(=O)OCC was read as Rad51 HR inh -1.
O=C(/C=C/Nc1ccc(Br)cc1F)c1ccccc1 was read as Rad51 HR inh 6, NF-kB neuron act 1.3, FLuc inhib CS 96*, APP 5'UTR act 140*, FLuc stim CS 0 and STAT1 activator 58.
Screening N#Cc1c2n(c(=S)n(-c3ccc(F)cc3)c1=O)CCCCC2 returned NF-kB neuron act 1.1, FLuc inhib CS -6, APP 5'UTR act 10, FLuc stim CS 1.1 and STAT1 activator 96.
Cc1ccc(/C=C(\C#N)C(=O)NC(C)C)o1 was read as Rad51 HR inh 0, NF-kB neuron act 1, FLuc inhib CS -6, APP 5'UTR act 7, FLuc stim CS 1.1 and STAT1 activator 103.
Screening C=CCOc1ccccc1CNc1cccc(F)c1 returned Rad51 HR inh 15, NF-kB neuron act 1.1, FLuc inhib CS -7, APP 5'UTR act -57, FLuc stim CS 1.1 and STAT1 activator 102.
CN=c1scc(-c2ccco2)n1/N=C/c1ccc(O)c(O)c1 was read as Rad51 HR inh 11, NF-kB neuron act 3.8*, FLuc inhib CS 88*, APP 5'UTR act 9, FLuc stim CS 0.1 and STAT1 activator 100.
O=S(=O)(Cc1nc2ccccc2s1)c1ccccc1 was read as Rad51 HR inh 3, NF-kB neuron act 2.2, FLuc inhib CS 4, APP 5'UTR act 73, FLuc stim CS 1 and STAT1 activator 138*.
Screening Cc1nc2cc3nc(C)sc3cc2s1 returned NF-kB neuron act 1.8, FLuc inhib CS 47, APP 5'UTR act 44, FLuc stim CS 0.5 and STAT1 activator 120.
O=C(CSc1nnc(-c2csc3c2CCCC3)o1)Nc1ccccc1 was read as Rad51 HR inh -7, NF-kB neuron act 3.4*, FLuc inhib CS 0, APP 5'UTR act 203*, FLuc stim CS 1 and STAT1 activator 138*.
For O=C(Cn1nnc(-c2ccccc2F)n1)NCc1ccco1 the results were Rad51 HR inh 44*, NF-kB neuron act 0.86, FLuc inhib CS -5, APP 5'UTR act 20, FLuc stim CS 1 and STAT1 activator 102.
CC(=O)Nc1ccc(C(=O)OCC(=O)Nc2c(F)cccc2F)cc1 was read as Rad51 HR inh 5.
CCOc1ccc(NC(=O)Nc2ccc(Br)cn2)cc1 was read as NF-kB neuron act 1.9, FLuc inhib CS -4, APP 5'UTR act 50, FLuc stim CS 1 and STAT1 activator 145*.
For CCN1C(=S)SC(=O)C1=C1C=C(C)OC(C)=C1 the results were Rad51 HR inh -5, NF-kB neuron act 1.4, FLuc inhib CS -4, APP 5'UTR act 44, FLuc stim CS 1 and STAT1 activator 98.
For Cc1ccc(S(=O)(=O)CCNC(=O)Cc2ccc(Cl)cc2)cc1 the results were Rad51 HR inh 9, NF-kB neuron act 1.3, FLuc inhib CS -1, APP 5'UTR act 3, FLuc stim CS 1 and STAT1 activator 100.
CC(=O)Nc1ccc2oc(-c3ccccc3Br)nc2c1 was read as NF-kB neuron act 7.3*, FLuc inhib CS 28, APP 5'UTR act 162*, FLuc stim CS 0.7 and STAT1 activator 122.
O=c1[nH]c(N/N=C\c2ccc3c(c2)OCO3)nc2ccccc12 was read as Rad51 HR inh -19, NF-kB neuron act 4.4*, FLuc inhib CS 76*, APP 5'UTR act 205*, FLuc stim CS 0.2 and STAT1 activator 140*.
